In ChEMBL document CHEMBL1136549, “Novel antifungal beta-amino acids: synthesis and activity against Candida albicans” (Bioorg Med Chem Lett, 2003):
In brackets after ≈: the same amount, converted by molar mass.

The compounds below were run on Candida albicans (assay: In vitro inhibitory activity against Candida albicans). Details: not given.
Assay type: functional, organism-based
How it was run: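 Microbroth dilution; C. albicans ATCC 36082, inoculum 10³ cfu/mL in YNB medium (yeast-nitrogen base 6.7 g/L, glucose 10 g/L, pH 7). Incubated 24 h at 37 °C; growth read photo-/nephelometrically at 360 nm; IC₅₀ determined.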

Row | SMILES | IC50 [µg/mL]
1 | C=C1C[C@H](NCC)[C@H](C(=O)O)C1 | 128 (≈ 756 µM)
2 | C=C1C[C@@H](CO)[C@@H](N)C1 | > 256
3 | Cl.N[C@H]1CCC[C@H]1P(=O)(O)O | > 256
4 | Cl.N[C@H]1CCC[C@H]1S(=O)(=O)O | > 256
5 | C=C1CC[C@H](N)[C@H](C(=O)O)C1.Cl | > 256
6 | C[C@]1(N)CCC[C@H]1C(=O)O.Cl | 64
7 | CCCC(N)CC(=O)O.Cl (configuration not stated) | > 256
8 | Cl.N[C@H]1CC(F)(F)C[C@H]1C(=O)O | 128
9 | C=C1C[C@H](N)[C@H](c2nnn[nH]2)C1.Cl | 128
10 | CC1(C)C[C@H](N)[C@H](C(=O)O)C1.Cl | 256
11 | C=C=C1C[C@H](N)[C@H](C(=O)O)C1.Cl | 128
12 | CCCC/C=C1/C[C@H](N)[C@H](C(=O)O)C1.Cl | 128
13 | C=C1C[C@H](N)[C@H](C(=O)O)C1C.Cl (some centres not stated) | 128
14 | C=C1C[C@@H](C(=O)O)[C@@H](N)C1C.Cl (mixture of isomers) | 64

The remaining lines, values ahead:

Row | IC50 [µg/mL] | SMILES
15 | 64 (≈ 435 µM) | N[C@H]1CSC[C@H]1C(=O)O
16 | 128 | C=C1C[C@@H](N)[C@@H](C(=O)O)C1.Cl
17 | > 256 | C=C1C[C@@H](C(=O)O)[C@H]1N.Cl
18 | > 256 | Cl.Cl.N[C@H]1CCN[C@H]1C(=O)O
19 | 128 | C=C1C[C@H](C(=O)O)[C@@H](N)C1.Cl
20 | 128 | Cl.N[C@H]1CCCC[C@H]1C(=O)O
21 | > 256 | C=C1C[C@H](N)[C@@H]1C(=O)O.Cl
22 | 128 | CC1CC[C@@H](C(=O)O)[C@H]1N.Cl (some centres not stated)
23 | 128 | C=CC1C[C@H](N)[C@H](C(=O)O)C1.Cl (some centres not stated)
24 | > 256 | Cl.N[C@H]1CCS[C@H]1C(=O)O
25 | 64 | Cl.N[C@H]1C=CCO[C@H]1C(=O)O
26 | 128 | Cl.N[C@H]1CC[C@H]1C(=O)O
27 | 128 | Cl.N[C@H]1CC=CC[C@H]1C(=O)O
28 | 128 | Cl.N[C@H]1CC(O)C[C@H]1C(=O)O (some centres not stated)
29 | 64 | Cl.Cl.NC1C[C@H](N)[C@H](C(=O)O)C1 (mixture of isomers)
30 | 16 | CC1CC[C@H](N)[C@@H]1C(=O)O.Cl (single isomer, unassigned; Diastereomer B)

Same assay, conditions: Candida albicans; read-out: IC50

Row | SMILES | IC50 [µg/mL]
31 | C=C1C[C@H](N)[C@H](C(=O)NO)C1 | 32 (≈ 205 µM)
32 | N[C@H]1CC2(CC2)C[C@H]1C(=O)O | 32 (≈ 206 µM)
33 | N[C@H]1CCC[C@H]1C(F)(F)F | 1 (≈ 6.53 µM)
34 | C=C1C[C@H](NC(=O)OC(C)(C)C)[C@H](C(=O)O)C1 | 16 (≈ 66.3 µM)
35 | C=C1CC[C@@H](C(=O)O)[C@@H](N)C1.Cl | 16
36 | C=C1C[C@H](N)[C@H](C(=O)NC)C1.Cl | 32
37 | C=C1C[C@H](N)[C@H](C(=O)N[C@H](CC(C)C)C(=O)O)C1.Cl | 16
38 | C=C1CN[C@H](C(=O)O)C1.Cl | 32
39 | C=C1C[C@H](NC(=O)[C@@H](N)CC(C)C)[C@H](C(=O)O)C1.Cl | 2
40 | C=C1C[C@H](N)[C@H](C(=O)OC)C1.Cl | 2
41 | C=C1C[C@H](N)[C@H](C(=O)O)C1 [ICOFUNGIPEN] | 0.13 (≈ 0.921 µM)

Now from value to compound:

Row | IC50 [µg/mL] | SMILES
42 | 32 (≈ 244 µM) | N[C@H]1COC[C@H]1C(=O)O
43 | 32 | C=C1CC[C@@H](C(=O)O)[C@H]1N.Cl
44 | 0.13 | Cl.N[C@H]1CCC[C@H]1C(=O)O
45 | 0.03 | Cl.N[C@H]1C=CCC[C@H]1C(=O)O
46 | 16 | CC1C=C(C(=O)O)C(N)C1.Cl (configuration not stated)
47 | 32 | CC1=C[C@@H](C(=O)O)[C@@H](N)C1.Cl
48 | 32 | Cl.N[C@H]1CC2(C[C@H]1C(=O)O)OCCO2
49 | 8 | CC1=C[C@H](N)[C@H](C(=O)O)C1.Cl
50 | 0.5 | Cl.N[C@H]1C=CC[C@H]1C(=O)O
51 | 4 | CC1C[C@H](N)[C@H](C(=O)O)C1.Cl (mixture of isomers)
52 | 8 | CC1CC[C@H](N)[C@@H]1C(=O)O.Cl (stereo in doubt)
